Measurements taken from ChEMBL document CHEMBL2311304, “Design, synthesis and in vitro and in vivo antitumor activities of novel bivalent β-carbolines” (Eur J Med Chem, 2013).

Columns and labels:
Type in all cases: functional, cell-based
BGC-823 = test: Cytotoxicity against human gastric carcinoma BGC823 cells assessed as reduction in optical density by MTT assay
Outline: (§1)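 Cells were cultured in RPMI-1640 with 10% (v/v) fetal calf serum, 100 µg ml-1 penicillin and 100 µg ml-1 streptomycin at 37 °C in humidified 5% CO2. Compounds were dissolved in DMSO, with final DMSO at 2% (v/v) or lower. MTT staining was used, with three replicate wells per point. IC50 is the concentration giving a 50% drop in optical density versus untreated cells.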

SK-OV-3 = test: Cytotoxicity against human ovary adenocarcinoma SKOV3 cells assessed as reduction in optical density by MTT assay; conditions: SK-OV-3, Female gonad; outline: as §1
769-P = test: Cytotoxicity against human renal carcinoma 769-P cells assessed as reduction in optical density by MTT assay; outline: as §1
KB = test: Cytotoxicity against human epidermoid carcinoma of the nasopharynx KB cells assessed as reduction in optical density by MTT assay; outline: as §1
A-375 = test: Cytotoxicity against human malignant melanoma A375 cells assessed as reduction in optical density by MTT assay; outline: as §1

COc1cc(-c2nccc3c4ccccc4n(CCCCCCCn4c5ccccc5c5ccnc(-c6cc(OC)c(OC)c(OC)c6)c54)c23)cc(OC)c1OC
IC50 (BGC-823): > 200 µM
IC50 (SK-OV-3): > 200 µM
IC50 (769-P): 3.3 µM
IC50 (KB): 7.6 µM
IC50 (A-375): 4 µM

CCOC(=O)c1cc2c3ccccc3n(CCCCCCn3c4ccccc4c4cc(C(=O)OCC)nc(-c5cc(OC)c(OC)c(OC)c5)c43)c2c(-c2cc(OC)c(OC)c(OC)c2)n1
IC50 (BGC-823): > 200 µM
IC50 (SK-OV-3): > 200 µM
IC50 (769-P): > 200 µM
IC50 (KB): > 200 µM
IC50 (A-375): > 200 µM

CCOC(=O)c1cc2c3ccccc3n(CCCCCCCCCn3c4ccccc4c4cc(C(=O)OCC)nc(-c5cc(OC)c(OC)c(OC)c5)c43)c2c(-c2cc(OC)c(OC)c(OC)c2)n1
IC50 (BGC-823): > 200 µM
IC50 (SK-OV-3): > 200 µM
IC50 (769-P): > 200 µM
IC50 (KB): > 200 µM
IC50 (A-375): > 200 µM

Cc1nccc2c3cc(Br)ccc3n(CCCCCn3c4ccc(Br)cc4c4ccnc(C)c43)c12
IC50 (BGC-823): > 200 µM
IC50 (SK-OV-3): > 200 µM
IC50 (769-P): 4.3 µM
IC50 (KB): > 200 µM
IC50 (A-375): > 200 µM

Cc1nccc2c3cc(Br)ccc3n(CCCCCCn3c4ccc(Br)cc4c4ccnc(C)c43)c12
IC50 (BGC-823): > 200 µM
IC50 (SK-OV-3): 63.4 µM
IC50 (769-P): > 200 µM
IC50 (KB): > 200 µM
IC50 (A-375): > 200 µM

CCCCOc1ccc2c3ccnc(C)c3n(CCCCCCn3c4cc(OCCCC)ccc4c4ccnc(C)c43)c2c1
IC50 (BGC-823): > 200 µM
IC50 (SK-OV-3): > 200 µM
IC50 (769-P): 56 µM
IC50 (KB): > 200 µM
IC50 (A-375): > 200 µM

Cc1nccc2c3ccc(OC(C)C)cc3n(CCCCCCCCCn3c4cc(OC(C)C)ccc4c4ccnc(C)c43)c12
IC50 (BGC-823): > 200 µM
IC50 (SK-OV-3): 101 µM
IC50 (769-P): 40 µM
IC50 (KB): 112 µM
IC50 (A-375): 43.3 µM

CC(C)c1nccc2c3ccccc3n(CCCCCCCCCCn3c4ccccc4c4ccnc(C(C)C)c43)c12
IC50 (BGC-823): > 200 µM
IC50 (SK-OV-3): > 200 µM
IC50 (769-P): 4.6 µM
IC50 (KB): > 200 µM
IC50 (A-375): 19.6 µM

c1ccc2c(c1)c1ccnc(-c3ccsc3)c1n2CCCCCCn1c2ccccc2c2ccnc(-c3ccsc3)c21
IC50 (BGC-823): > 200 µM
IC50 (SK-OV-3): > 200 µM
IC50 (769-P): > 200 µM
IC50 (KB): > 200 µM
IC50 (A-375): > 200 µM

c1ccc2c(c1)c1ccnc(-c3ccsc3)c1n2CCCCCCCCn1c2ccccc2c2ccnc(-c3ccsc3)c21
IC50 (BGC-823): > 200 µM
IC50 (SK-OV-3): > 200 µM
IC50 (769-P): > 200 µM
IC50 (KB): > 200 µM
IC50 (A-375): 32.1 µM

CCOC(=O)c1cc2c3ccccc3n(CCCCCn3c4ccccc4c4cc(C(=O)OCC)nc(-c5cccnc5)c43)c2c(-c2cccnc2)n1
IC50 (BGC-823): 24.1 µM
IC50 (SK-OV-3): > 200 µM
IC50 (769-P): 132 µM
IC50 (KB): 15.7 µM
IC50 (A-375): 13 µM

CCOC(=O)c1cc2c3ccccc3n(CCCCCCn3c4ccccc4c4cc(C(=O)OCC)nc(-c5cccnc5)c43)c2c(-c2cccnc2)n1
IC50 (BGC-823): > 200 µM
IC50 (SK-OV-3): 68.3 µM
IC50 (769-P): > 200 µM
IC50 (KB): > 200 µM
IC50 (A-375): > 200 µM

c1ccc2c(c1)c1ccncc1n2CCCCCCCn1c2ccccc2c2ccncc21
IC50 (BGC-823): > 200 µM
IC50 (SK-OV-3): > 200 µM
IC50 (769-P): 53 µM
IC50 (KB): > 200 µM
IC50 (A-375): > 200 µM

Brc1cccc2c3ccncc3n(CCCCCCn3c4cnccc4c4cccc(Br)c43)c12
IC50 (BGC-823): > 200 µM
IC50 (SK-OV-3): > 200 µM
IC50 (769-P): > 200 µM
IC50 (KB): > 200 µM
IC50 (A-375): > 200 µM

Cc1nccc2c3ccccc3n(CCCCCCCn3c4ccccc4c4ccnc(C)c43)c12
IC50 (BGC-823): > 200 µM
IC50 (SK-OV-3): 96.8 µM
IC50 (769-P): 51.7 µM
IC50 (KB): > 200 µM
IC50 (A-375): > 200 µM

Cc1nccc2c3ccccc3n(CCCCCCCCn3c4ccccc4c4ccnc(C)c43)c12
IC50 (BGC-823): > 200 µM
IC50 (SK-OV-3): > 200 µM
IC50 (769-P): > 200 µM
IC50 (KB): > 200 µM
IC50 (A-375): > 200 µM

Cc1nccc2c3ccccc3n(CCCCCCCCCn3c4ccccc4c4ccnc(C)c43)c12
IC50 (BGC-823): > 200 µM
IC50 (SK-OV-3): 61.9 µM
IC50 (769-P): > 200 µM
IC50 (KB): > 200 µM
IC50 (A-375): 57.2 µM

CCOC(=O)c1cc2c3ccccc3n(CCCCCCn3c4ccccc4c4cc(C(=O)OCC)nc(C)c43)c2c(C)n1
IC50 (BGC-823): > 200 µM
IC50 (SK-OV-3): > 200 µM
IC50 (769-P): > 200 µM
IC50 (KB): > 200 µM
IC50 (A-375): > 200 µM
